In ChEMBL document CHEMBL2434877, “Synthesis and SAR study of novel 3,3-diphenyl-1,3-dihydroindol-2-one derivatives as potent eIF2·GTP·Met-tRNAiMet ternary complex inhibitors” (Eur J Med Chem, 2013):
Activity calls are given as the source filed them. No cut-off for these calls is given here.

Columns and labels:
Mus musculus [1] = organism: Mus musculus; experiment: Inhibition of eIF2-GTP-Met-tRNAi (Met) in mouse KLN205 cells assessed as increase in CHOP mRNA expression by qRT-PCR analysis relative to DMSO-treated control; assay type: cell-based
Outline: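 CHOP mRNA measured by PCR in KLN-205 cells, triplicate in at least two independent runs. Transcript quantities normalized to 18S rRNA and expressed as fold over DMSO control.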

[2] = Antiproliferative activity against human CRL2351 cells after 5 days by SRB assay; assay type: functional, cell-based; conditions: 120 h
Outline: (§1)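 Adherent cells plated, allowed to settle overnight, then exposed 5 days to 0.54–20 µM compound. Fixed in cold 10% TCA (4 °C, 1 h), stained with 0.4% SRB in 1% acetic acid for 1 h, dye solubilized in 10 mM Tris pH 10, A490 read. Time-zero plates used for %T/C. IC50 is the 50% growth-inhibition concentration, mean of 2 experiments each in triplicate.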

[3] = Antiproliferative activity against mouse KLN205 cells after 5 days by SRB assay; assay type: functional, cell-based; conditions: 120 h; outline: as §1
Mus musculus [4] = organism: Mus musculus; experiment: Inhibition of eIF2-GTP-Met-tRNAi (Met) in mouse KLN205 cells assessed as increase in ATF-4 expression at 40 uM by dual luciferase reporter gene assay relative to control; assay type: cell-based
Outline: (§2)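 KLN-205 cells carry firefly luciferase fused to the ATF-4 5′UTR and renilla luciferase behind a uORF-free 5′UTR. Cells treated overnight with compound at 10, 20, 40 or 80 µM, then read with a glow-type dual luciferase kit. Firefly/renilla ratio corrected for the same ratio in DMSO wells on the same plate.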

[5] = Antiproliferative activity against human CRL2813 cells after 5 days by SRB assay; assay type: functional, cell-based; conditions: CRL2813, 120 h; outline: as §1
MCF7 = experiment: Antitumor activity against human MCF7 cells xenografted in mouse assessed as regression in tumor size at 140 mg/kg, sc bid for 3 weeks relative to control; assay type: functional; conditions: route subcutaneous
Mus musculus [6] = organism: Mus musculus; experiment: Inhibition of eIF2-GTP-Met-tRNAi (Met) in mouse KLN205 cells assessed as increase in ATF-4 expression at 80 uM by dual luciferase reporter gene assay relative to control; assay type: cell-based; outline: as §2
Mus musculus [7] = organism: Mus musculus; experiment: Inhibition of eIF2-GTP-Met-tRNAi (Met) in mouse KLN205 cells assessed as increase in ATF-4 expression at 10 to 80 uM by dual luciferase reporter gene assay; assay type: cell-based; outline: as §2

Row | Compound | fold change (FC) (Mus musculus [1]) | IC50 [2] [nM] | IC50 [3] [µM] | fold change (FC) (Mus musculus [4]) | IC50 [5] [nM] | Activity (MCF7) [%] | fold change (FC) (Mus musculus [6]) | ATF-4 reporter expression relative to DMSO control (Mus musculus [7])
1 | CC(C)(C)c1ccc(O)c(C2(c3ccccc3)C(=O)Nc3ccccc32)c1 (configuration not stated) | 3.77 | 3400 | 14.4 | 3.7 | 4800 | 30 |  | 
2 | CC(C)(C)c1ccc(O)c(C2(c3ccccc3)C(=O)Nc3ccc(-c4ccc(N5CCOCC5)nc4)cc32)c1 (configuration not stated) | 20.8 | 1800 | 13.3 |  | 2500 |  | 15.6 | 
3 | CC(C)(C)c1ccc(O)c(C2(c3ccc(O)cc3)C(=O)Nc3ccccc32)c1 (configuration not stated) |  | 2000 | 17.3 |  | 4000 |  |  | 
4 | CC(C)(C)c1ccc(O)c(C2(c3ccc(O)cc3)C(=O)Nc3c2ccc(F)c3F)c1 (configuration not stated) | 3.09 | > 20000 | 15.3 | 2.9 | 10700 |  |  | 
5 | COc1ccc(C2(c3cc(C(C)(C)C)ccc3OCCN3CCOCC3)C(=O)Nc3ccccc32)cc1 (racemic) | 7.1 | 2650 | 4.3 | 6.3 | 2400 |  |  | 
6 | CN(C)c1ccc(C2(c3cc(C(C)(C)C)ccc3OCCN3CCOCC3)C(=O)Nc3ccccc32)cc1 (racemic) | 4.15 | 4700 | 2.2 | 7.15 | 7500 |  |  | 
7 | COc1ccc(C2(c3cc(C(C)(C)C)ccc3OCCN3CCOCC3)C(=O)Nc3ccccc32)cc1OC (racemic) |  | > 20000 | > 20 |  | > 20000 |  |  | 
8 | COc1ccc(C2(c3cc(C(C)(C)C)ccc3OCCN3CCOCC3)C(=O)Nc3ccccc32)cc1F (racemic) |  | 2500 | 3.4 |  | 2700 |  |  | 
9 | COc1ccc(C2(c3cc(C(C)(C)C)ccc3OCCN3CCOCC3)C(=O)Nc3ccc(OC)cc32)cc1 (racemic) |  | 4500 | 2.75 |  | 2900 |  |  | 
10 | COC(=O)c1cccc2c1NC(=O)C2(c1ccc(OC)cc1)c1cc(C(C)(C)C)ccc1OCCN1CCOCC1 (racemic) |  | 16300 | 17 |  | 14600 |  |  | inactive
11 | COc1ccc(C2(c3cc(C(C)(C)C)ccc3OCCN3CCOCC3)C(=O)Nc3ccc(I)cc32)cc1 (racemic) |  | 6100 | 12 |  | 2600 |  |  | 
12 | COc1ccc(C2(c3cc(C(C)(C)C)ccc3OCCN3CCOCC3)C(=O)Nc3ccc(OC(F)(F)F)cc32)cc1 (racemic) | 3.49 | 2900 | 9.3 | 5.11 | 1900 |  |  | 
13 | CN(C)c1ccc(C2(c3cc(C(C)(C)C)ccc3OCCN3CCOCC3)C(=O)Nc3c2ccc(F)c3F)cc1 (racemic) |  | 4000 | 15.7 |  | 11000 |  |  | 
14 | C#CCOc1ccc(C(C)(C)C)cc1C1(c2ccccc2)C(=O)Nc2ccccc21 (racemic) |  | 17500 | > 20 |  | > 20000 |  |  | 
15 | CC(C)(C)c1ccc(OCC(=O)O)c(C2(c3ccccc3)C(=O)Nc3ccccc32)c1 (racemic) |  | > 20000 | > 20 |  | > 20000 |  |  | inactive
16 | COc1ccc(C2(c3cc(C(C)(C)C)ccc3O)C(=O)Nc3ccccc32)cc1 (racemic) | 4.09 | 2650 | 15.7 | 5.6 | 2750 |  |  | 
17 | CN(C)c1ccc(C2(c3cc(C(C)(C)C)ccc3O)C(=O)Nc3ccccc32)cc1 (racemic) |  | 2300 | 10.9 |  | 11000 |  |  | 
18 | CC(C)(C)c1ccc(O)c(C2(c3ccc(CN4CCOCC4)cc3)C(=O)Nc3ccccc32)c1 (racemic) | 4.68 | 7300 | 17.3 |  | 7800 |  | 12.4 | 
19 | Cc1cc(C2(c3cc(C(C)(C)C)ccc3O)C(=O)Nc3ccccc32)ccc1Cl (racemic) |  | 2900 | 4.3 |  | 2900 |  |  | 
20 | CC(C)(C)c1ccc(O)c(C2(c3cccnc3)C(=O)Nc3ccccc32)c1 (racemic) |  | 6400 | > 20 |  | 11500 |  |  | 
21 | CC(C)(C)c1ccc(O)c(C2(c3ccccc3)C(=O)Nc3ccc(I)cc32)c1 (racemic) | 4.36 | 3500 | 14.9 | 7.2 | 2800 |  |  | 
22 | CC(C)(C)c1ccc(O)c(C2(c3ccccc3)C(=O)Nc3ccc(OC(F)(F)F)cc32)c1 (racemic) |  | 2500 | 8 |  | 1000 |  |  | 
23 | CC(C)(C)c1ccc(O)c(C2(c3ccccc3)C(=O)Nc3ccc4ncsc4c32)c1 (racemic) |  | 2200 | 8 |  | 950 |  |  | inactive
24 | COc1ccc(C2(c3cc(C(C)(C)C)ccc3O)C(=O)Nc3c2ccc(F)c3F)cc1 (racemic) |  | 950 | 12.3 |  | 3000 |  |  | inactive
25 | COc1ccc(C2(c3cc(C(C)(C)C)ccc3O)C(=O)Nc3ccc(OC)cc32)cc1 (racemic) |  | 2900 | 14.3 |  | 11100 |  |  | inactive
26 | COC(=O)c1cccc2c1NC(=O)C2(c1ccc(OC)cc1)c1cc(C(C)(C)C)ccc1O (racemic) |  | 3400 | > 20 |  | 12200 |  |  | 
27 | CC(C)(C)c1ccc(OCCN2CCOCC2)c(C2(c3ccccc3)C(=O)Nc3ccccc32)c1 (racemic) |  | 3350 | 6.8 |  | 2400 |  |  | 
28 | CN(C)CCOc1ccc(C(C)(C)C)cc1C1(c2ccccc2)C(=O)Nc2ccccc21 (racemic) |  | 1400 | 1.2 |  | 2400 |  |  | 
29 | CC(C)(C)c1ccc(OCCN2CCNCC2)c(C2(c3ccccc3)C(=O)Nc3ccccc32)c1 (racemic) |  | 900 | 1.2 |  | 12800 |  |  | inactive
